Measured values of several laboratories.
Compare with care: the assays were run in different laboratories.

CN(C)C/C=C/C(=O)Nc1cc2c(Nc3ccc(F)c(Cl)c3)ncnc2cc1O[C@H]1CCOC1  half-life (chemical stability; PBS; 250 µM, pH 7.4): > 100 h
Nc1ncn([C@H]2C[C@H](O)[C@@H](CO)O2)c(=O)n1  AUC(0-t) (female C57BL/6 mouse, plasma; intravenous, 0.4 mg/kg): 182 ng·h/mL
CCOc1ccc(N(C)S(=O)(=O)c2cc(Cl)sc2C(=O)Nc2cc(Cl)cc(C(=O)O)c2)cc1OC  AUC(0-inf) (male C57BL/6 mouse, plasma; intraperitoneal, 10 mg/kg): 6100 ng·h/mL
Cc1c(C(=O)O)ccc2c3n(nc12)[C@@H]1[C@H](C3)N(CC2CC2)[C@@]2(C(=O)Nc3cc(Cl)ccc32)[C@H]1c1cccc(Cl)c1F  bioavailability (FVB mouse, plasma; oral, 10 mg/kg, single dose): 79%
Nc1ccc(/N=N/c2cccc(F)c2F)c(N)n1  bioavailability (male CD-1 mouse, plasma; intraperitoneal, 100 mg/kg): 261%
Cc1cc(-c2cn[nH]c2-c2cccc(OCc3cccc(C#N)c3)c2)cc(C)n1  bioavailability (mouse, plasma; oral, 200 mg/kg): 47%
Cc1c(C(=O)O)ccc2c3n(nc12)[C@@H]1[C@H](C3)N(CC2CC2)[C@@]2(C(=O)Nc3cc(Cl)ccc32)[C@H]1c1cccc(Cl)c1F  bioavailability (female mouse, plasma; oral, 5 mg/kg): 119%
CC1=NN(/C(=N/c2nnc(C)s2)Nc2ccc(C)c(C)c2)C(c2cc(F)c(F)c(F)c2)S1 (stereo not shown)  bioavailability (male CD-1 mouse, plasma; oral, 30 mg/kg): 13.4%
CCN1CCN(Cc2ccc(NC(=O)c3ccc(C)c(NC(=O)c4cncc(-c5cccs5)c4)c3)cc2C(F)(F)F)CC1  AUC(0-inf) (mouse, plasma; intraperitoneal, 15 mg/kg, single dose): 1750 ng·h/mL
CC(C)C[C@H](NC(=O)[C@@H]1COCCCCCC(=O)N2C[C@H](F)C[C@H]2C(=O)N1)C(=O)[C@@]1(C)CO1  bioavailability (male BALB/c mouse, plasma; oral, 150 mg/kg): ~10%
Cc1cc2sc(N)nc2c2cccnc12  AUC(0-t) (female BALB/c mouse, plasma; intraperitoneal, 30 mg/kg, single dose): 45500 ng·h/mL
CNC(=O)c1ccc(N2C(=S)N(c3ccc(C#N)c(C(F)(F)F)c3)C(=O)C2(C)C)cc1F  bioavailability (male C57BL/6 mouse, plasma; oral, 0.0215 mmol/kg): 45%
CN1CCN(C(=O)[C@H](CCCN[C@@H]2C[C@H]2c2ccc(F)cc2)NC(=O)c2ccc(-n3ccnn3)cc2)CC1  AUC(0-t) (CD-1 mouse, plasma; oral, 10 mg/kg): 2.27 µM·h
